Results of several laboratories.
Lines come from different studies, so protocols differ.
Cell line: PC-3
Observed: cell growth or viability

COc1cccc(Oc2ccccc2NC(=O)CNC(=O)c2cccc3ccccc23)c1
GI50 (SRB; 48 h): 282 nM

N#Cc1cccc(NC(=O)C2CCCN(C(=O)c3cc(C(F)(F)F)cc(C(F)(F)F)c3)C2)c1 (stereo not drawn)
inhibition (WST-1; 100 µM): 0%

COCCCOc1ccnc(COc2ccc(NC(=O)Nc3ccc(OC)cc3)cc2)c1C
IC50 (MTT; 72 h): 47200 nM

COc1cc2ncnc(Nc3ccc(F)c(Cl)c3)c2cc1NC(=O)N/N=C/c1cccn1CCN1CCCCC1
IC50 (MTT; 72 h): 2240 nM

Cc1c(OCC(F)(F)F)ccnc1COc1ccc(NC(=O)Nc2ccc(Cl)cc2)cc1
IC50 (MTT; 72 h): > 100000 nM

COc1ccc(C(=O)/C=C/c2ccc(Cl)c(Cl)c2)cc1S(N)(=O)=O
GI50 (SRB; 48 h): 1900 nM

Cc1cc(C)cc(COc2cc3c(cc2OCc2cc(C)cc(C)c2)[C@H]2C[C@](O)(Cc4cn(CC5CC5)nn4)C[C@H](C)N2CC3)c1
IC50 (MTT): 302 nM

COc1cccc(NC(=O)CN2C(=O)/C(=C/c3ccc(F)cc3)SC2=S)c1
inhibition (MTT; 10 µM): 13%

COc1ccc(C(=O)/C=C/c2ccc3ccccc3c2)cc1S(N)(=O)=O
inhibition (SRB; 10 µM): 112%

CCN(CC)C/C=N/NC(=O)Nc1cc2c(Nc3ccc(F)c(Cl)c3)ncnc2cc1OC
IC50 (MTT; 72 h): 4400 nM

O=C(Nc1cccc(N2CCCC2=O)c1)C1CCCN(C(=O)c2cc(C(F)(F)F)cc(C(F)(F)F)c2)C1 (stereo not drawn)
inhibition (WST-1; 100 µM): 0%

COc1c(C)cnc(COc2ccc(NC(=O)Nc3cc(F)cc(F)c3)cc2)c1C
IC50 (MTT; 72 h): 57600 nM

O=C(CN1C(=O)/C(=C/c2ccc(Cl)cc2Cl)SC1=S)Nc1ccccc1
inhibition (MTT; 10 µM): 19.2%

Cc1c(OCC(F)(F)F)ccnc1COc1ccc(NC(=O)Nc2ccc(Cl)c(C(F)(F)F)c2)cc1
IC50 (MTT; 72 h): 54200 nM

Cc1ncsc1-c1ccc(CNC(=O)[C@@H]2C[C@@H](O)CN2C(=O)[C@@H](NC(=O)CCCCCCCCCC(=O)N2CCN(CC[C@H](NC(=O)C3(N)CCN(c4ncnc5[nH]ccc45)CC3)c3ccc(Cl)cc3)CC2)C(C)(C)C)cc1
GI50 (72 h): 180 nM

Cc1cc(C)cc(COc2cc3c(cc2OCc2cc(C)cc(C)c2)[C@H]2C[C@](O)(Cc4cn(-c5ccccc5)nn4)C[C@H](C)N2CC3)c1
IC50 (MTT): 264 nM

O=C(Nc1cccc(Oc2ccccc2)c1)C1CCCN(C(=O)c2cccc(-c3ccco3)c2)C1 (stereo not drawn)
inhibition (WST-1; 100 µM): 0%

O=C(CN1C(=O)/C(=C/c2ccccn2)SC1=S)Nc1ccccc1
inhibition (MTT; 10 µM): 30.5%

COc1ccc(C(=O)/C=C/c2c(F)cccc2Cl)cc1S(N)(=O)=O
GI50 (SRB; 48 h): 4700 nM

COc1cc2ncnc(Nc3ccc(F)c(Cl)c3)c2cc1NC(=O)N/N=C/c1cccn1CCCN1CCCCC1
IC50 (MTT; 72 h): 1060 nM

O=C(CN1C(=O)/C(=C/c2cccc(Cl)c2)SC1=S)Nc1ccccc1
inhibition (MTT; 10 µM): 21%

COc1ccc(C(=O)/C=C/c2cccc(Br)c2)cc1S(N)(=O)=O
GI50 (SRB; 48 h): 2000 nM

COc1cc2ncnc(Nc3ccc(F)c(Cl)c3)c2cc1NC(=O)N/N=C/c1cccn1CCCN1CCCC1
IC50 (MTT; 72 h): 1560 nM

COc1cccc(NC(=O)C2CCCN(C(=O)c3cc(C(F)(F)F)cc(C(F)(F)F)c3)C2)c1 (stereo not drawn)
inhibition (WST-1; 100 µM): 0%

COc1cccc(/C=C2\SC(=S)N(CC(=O)Nc3ccccc3)C2=O)c1
inhibition (MTT; 10 µM): 10.6%

C=CCOc1cccc(NC(=O)C2CCCN(C(=O)c3cc(C(F)(F)F)cc(C(F)(F)F)c3)C2)c1 (stereo not drawn)
inhibition (WST-1; 100 µM): 0%

C=CS(=O)(=O)Nc1ccc(Cn2cc(C[C@@]3(O)C[C@@H]4c5cc(OCc6cc(C)cc(C)c6)c(OCc6cc(C)cc(C)c6)cc5CCN4[C@@H](C)C3)nn2)cc1
IC50 (MTT): 576 nM

O=C(N/N=C/c1cccn1CCN1CCCCC1)Nc1cc2c(Nc3ccc(F)c(Cl)c3)ncnc2cc1O[C@H]1CCOC1
IC50 (MTT; 72 h): 1570 nM

COc1cccc(NC(=O)CN2C(=O)/C(=C/C3CC3)SC2=S)c1
inhibition (MTT; 10 µM): 18.6%

COc1ccc(C(=O)/C=C/c2cc3c(cc2Br)OCO3)cc1S(N)(=O)=O
GI50 (SRB; 48 h): 6800 nM

C#CC[C@]1(O)C[C@@H]2c3cc(OCc4cc(C)cc(C)c4)c(OCc4cc(C)cc(C)c4)cc3CCN2[C@@H](C)C1
IC50 (MTT): 523 nM

CN(C)C/C=N/NC(=O)Nc1cc2c(Nc3ccc(F)c(Cl)c3)ncnc2cc1O[C@H]1CCOC1
IC50 (MTT; 72 h): 6510 nM

COc1ccc(-c2ccc(-c3ccc(C(=N)N)nc3)s2)cc1Cl
GI50: 1780 nM

O=C(Nc1cccc(Oc2nccc(C(F)(F)F)c2Cl)c1)C1CCCN(C(=O)c2cc(C(F)(F)F)cc(C(F)(F)F)c2)C1 (stereo not drawn)
inhibition (WST-1; 100 µM): 0%

O=C(CN1C(=O)/C(=C/c2ccc[nH]2)SC1=S)Nc1ccccc1
inhibition (MTT; 10 µM): 22.7%

O=C(c1ccccc1)c1cccc(NC(=O)C2CCCN(C(=O)c3cc(C(F)(F)F)cc(C(F)(F)F)c3)C2)c1 (stereo not drawn)
inhibition (WST-1; 100 µM): 0%

COc1cc2ncnc(Nc3ccc(F)c(Cl)c3)c2cc1NC(=O)N/N=C/CN1CCCCC1
IC50 (MTT; 72 h): 5760 nM

Cc1cc(C)cc(COc2cc3c(cc2OCc2cc(C)cc(C)c2)[C@H]2C[C@](O)(Cc4cn(Cc5ccc(C#N)cc5)nn4)C[C@H](C)N2CC3)c1
IC50 (MTT): 371 nM

COc1cc2ncnc(Nc3ccc(F)c(Cl)c3)c2cc1NC(=O)N/N=C/c1cccn1CCCN1CCOCC1
IC50 (MTT; 72 h): 50 nM

COc1ccccc1/C=C/C(=O)c1ccc(OC)c(S(N)(=O)=O)c1
GI50 (SRB; 48 h): 4800 nM

O=C(CN1C(=O)/C(=C/c2ccc(C(F)(F)F)cc2)SC1=S)Nc1ccccc1
inhibition (MTT; 10 µM): 32.1%

COc1ccc(-c2ccc(-c3ccc(C(=N)N)nc3)s2)cc1
GI50: 1680 nM
